Experimental data: ChEMBL document CHEMBL4680175, “Sulfonamide-based ring-fused analogues for CAN508 as novel carbonic anhydrase inhibitors endowed with antitumor activity: Design, synthesis, and in vitro biological evaluation” (Eur J Med Chem, 2020)
pIC50, pKi: −log10 of the molar value. The source made the active and inactive calls. The calls are words filed in the database; no cut-off is given here.

Assays:
Carbonic anhydrase 1 = Carbonic anhydrase 1 (Homo sapiens, UniProt P00915); assay: Inhibition of recombinant human carbonic anhydrase 1 preincubated with enzyme for 15 mins by phenol red dye based stopped flow CO2 hydrase assay
Carbonic anhydrase 1, sequence (P00915 whole entry, the tested form may be a part): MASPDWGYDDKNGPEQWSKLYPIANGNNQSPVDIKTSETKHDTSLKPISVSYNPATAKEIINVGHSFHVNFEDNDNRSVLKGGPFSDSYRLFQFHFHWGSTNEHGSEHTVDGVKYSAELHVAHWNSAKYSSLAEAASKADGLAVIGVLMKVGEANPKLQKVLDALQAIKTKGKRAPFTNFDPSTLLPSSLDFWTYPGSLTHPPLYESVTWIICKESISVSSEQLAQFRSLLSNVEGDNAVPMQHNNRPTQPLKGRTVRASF

CDK9/cyclin T1 = CDK9/cyclin T1 (Homo sapiens, UniProt P50750); assay: Inhibition of human full-length N-terminal GST/His6-tagged CDK9 (1 to 372 residues)/His6-tagged Cyclin-T1 (1 to 726 residues) expressed in sf9 cells using (YSPTSPS)2KK peptide as substrate in presence of [gamma33P]ATP
CDK9/cyclin T1, sequence (O60563 whole entry, the tested form may be a part): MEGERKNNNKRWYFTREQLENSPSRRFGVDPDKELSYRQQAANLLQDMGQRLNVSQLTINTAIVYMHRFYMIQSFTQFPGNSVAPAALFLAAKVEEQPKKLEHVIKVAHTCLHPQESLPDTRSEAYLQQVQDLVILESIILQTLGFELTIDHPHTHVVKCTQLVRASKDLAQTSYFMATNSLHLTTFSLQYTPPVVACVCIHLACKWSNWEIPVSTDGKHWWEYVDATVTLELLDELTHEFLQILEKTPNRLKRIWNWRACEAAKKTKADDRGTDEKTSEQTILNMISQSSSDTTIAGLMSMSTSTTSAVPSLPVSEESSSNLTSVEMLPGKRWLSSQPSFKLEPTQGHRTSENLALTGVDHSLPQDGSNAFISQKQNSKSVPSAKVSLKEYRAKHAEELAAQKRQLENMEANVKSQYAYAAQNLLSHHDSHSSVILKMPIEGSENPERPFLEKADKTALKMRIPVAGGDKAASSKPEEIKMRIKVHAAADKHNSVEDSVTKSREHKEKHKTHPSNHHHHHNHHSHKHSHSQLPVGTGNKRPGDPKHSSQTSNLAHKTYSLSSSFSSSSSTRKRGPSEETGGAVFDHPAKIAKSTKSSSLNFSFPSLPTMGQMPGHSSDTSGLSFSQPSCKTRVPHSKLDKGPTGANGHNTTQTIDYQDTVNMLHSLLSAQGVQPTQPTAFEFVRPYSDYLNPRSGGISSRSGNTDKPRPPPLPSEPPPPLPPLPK
CDK9/cyclin T1, sequence (P50750 whole entry, the tested form may be a part): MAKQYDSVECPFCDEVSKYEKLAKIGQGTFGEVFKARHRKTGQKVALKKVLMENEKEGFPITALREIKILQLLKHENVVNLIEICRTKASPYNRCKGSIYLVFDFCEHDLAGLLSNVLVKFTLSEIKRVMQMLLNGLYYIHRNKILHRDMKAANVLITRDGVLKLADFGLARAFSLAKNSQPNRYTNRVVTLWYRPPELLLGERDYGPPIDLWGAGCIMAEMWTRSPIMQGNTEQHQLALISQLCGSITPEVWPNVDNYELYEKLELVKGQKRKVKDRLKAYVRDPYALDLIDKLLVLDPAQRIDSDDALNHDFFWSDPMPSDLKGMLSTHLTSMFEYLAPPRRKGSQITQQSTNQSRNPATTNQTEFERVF

HL-60(TB) = assay: Antitumor activity against human HL-60(TB) cells assessed as cell growth inhibition at 10 uM incubated for 48 hrs by sulforhodamine B assay; type: functional; conditions: read-out: GI
Procedure, shortened: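 Single-dose NCI-60-type screen of 57 human cancer cell lines at 10 μM under the NCI Drug Evaluation Branch protocol. Drugs exposed for 48 h; growth and viability read by sulforhodamine B assay. Data given as mean-graph percent growth of treated cells, expressed as percent growth inhibition.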

SR = assay: Antitumor activity against human SR cells assessed as cell growth inhibition at 10 uM incubated for 48 hrs by sulforhodamine B assay; type: functional; conditions: read-out: GI
Procedure, shortened: (§1)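 NCI one-dose screen: 57-cell-line panel exposed at 10 μM for 48 h, Drug Evaluation Branch protocol. Growth and viability read by sulforhodamine B; data given as percent growth inhibition from the mean-graph of percent growth of treated cells.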

A549 = assay: Antitumor activity against human A549/ATCC cells assessed as cell growth inhibition at 10 uM incubated for 48 hrs by sulforhodamine B assay; type: functional; conditions: read-out: GI
Procedure, shortened: (§2)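 NCI Drug Evaluation Branch protocol: primary single-dose screen at 10 μM across a 57-line human cancer panel. Drug exposure is 48 h. Cell growth and viability are read by sulforhodamine B assay. Data are given as a mean graph of percent growth of treated cells and reported as percentage growth inhibition (GI%).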

EKVX = assay: Antitumor activity against human EKVX cells assessed as cell growth inhibition at 10 uM incubated for 48 hrs by sulforhodamine B assay; type: functional; conditions: read-out: GI; procedure, shortened: as §2
NCI-H23 = assay: Antitumor activity against human NCI-H23 cells assessed as cell growth inhibition at 10 uM incubated for 48 hrs by sulforhodamine B assay; type: functional; conditions: read-out: GI; procedure, shortened: as §2
COLO 205 = assay: Antitumor activity against human COLO205 cells assessed as cell growth inhibition at 10 uM incubated for 48 hrs by sulforhodamine B assay; type: functional; conditions: read-out: GI; procedure, shortened: as §2
HCC 2998 = assay: Antitumor activity against human HCC2998 cells assessed as cell growth inhibition at 10 uM incubated for 48 hrs by sulforhodamine B assay; type: functional; conditions: read-out: GI; procedure, shortened: as §2
HCT-15 = assay: Antitumor activity against human HCT15 cells assessed as cell growth inhibition at 10 uM incubated for 48 hrs by sulforhodamine B assay; type: functional; conditions: read-out: GI; procedure, shortened: as §2
HT-29 = assay: Antitumor activity against human HT-29 cells assessed as cell growth inhibition at 10 uM incubated for 48 hrs by sulforhodamine B assay; type: functional; conditions: read-out: GI; procedure, shortened: as §2
SW-620 = assay: Antitumor activity against human SW620 cells assessed as cell growth inhibition at 10 uM incubated for 48 hrs by sulforhodamine B assay; type: functional; conditions: read-out: GI; procedure, shortened: as §1
SF-295 = assay: Antitumor activity against human SF295 cells assessed as cell growth inhibition at 10 uM incubated for 48 hrs by sulforhodamine B assay; type: functional; conditions: read-out: GI; procedure, shortened: as §2
SNB-19 = assay: Antitumor activity against human SNB-19 cells assessed as cell growth inhibition at 10 uM incubated for 48 hrs by sulforhodamine B assay; type: functional; conditions: read-out: GI; procedure, shortened: as §2
M14 = assay: Antitumor activity against human M14 cells assessed as cell growth inhibition at 10 uM incubated for 48 hrs by sulforhodamine B assay; type: functional; conditions: read-out: GI; procedure, shortened: as §2
MDA-MB-435 = assay: Antitumor activity against human MDA-MB-435 cells assessed as cell growth inhibition at 10 uM incubated for 48 hrs by sulforhodamine B assay; type: functional; conditions: read-out: GI; procedure, shortened: as §2
SK-MEL-28 = assay: Antitumor activity against human SK-MEL-28 cells assessed as cell growth inhibition at 10 uM incubated for 48 hrs by sulforhodamine B assay; type: functional; conditions: read-out: GI; procedure, shortened: as §2
UACC-257 = assay: Antitumor activity against human UACC-257 cells assessed as cell growth inhibition at 10 uM incubated for 48 hrs by sulforhodamine B assay; type: functional; conditions: read-out: GI; procedure, shortened: as §1
UACC-62 = assay: Antitumor activity against human UACC-62 cells assessed as cell growth inhibition at 10 uM incubated for 48 hrs by sulforhodamine B assay; type: functional; conditions: read-out: GI; procedure, shortened: as §1
OVCAR-4 = assay: Antitumor activity against human OVCAR-4 cells assessed as cell growth inhibition at 10 uM incubated for 48 hrs by sulforhodamine B assay; type: functional; conditions: read-out: GI; procedure, shortened: as §2
OVCAR-5 = assay: Antitumor activity against human OVCAR-5 cells assessed as cell growth inhibition at 10 uM incubated for 48 hrs by sulforhodamine B assay; type: functional; conditions: read-out: GI; procedure, shortened: as §2
SK-OV-3 = assay: Antitumor activity against human SK-OV-3 cells assessed as cell growth inhibition at 10 uM incubated for 48 hrs by sulforhodamine B assay; type: functional; conditions: read-out: GI; procedure, shortened: as §2
786-0 = assay: Antitumor activity against human 786-0 cells assessed as cell growth inhibition at 10 uM incubated for 48 hrs by sulforhodamine B assay; type: functional; conditions: read-out: GI; procedure, shortened: as §2
A498 = assay: Antitumor activity against human A498 cells assessed as cell growth inhibition at 10 uM incubated for 48 hrs by sulforhodamine B assay; type: functional; conditions: read-out: GI; procedure, shortened: as §2
ACHN = assay: Antitumor activity against human ACHN cells assessed as cell growth inhibition at 10 uM incubated for 48 hrs by sulforhodamine B assay; type: functional; conditions: read-out: GI; procedure, shortened: as §2
PC-3 = assay: Antitumor activity against human PC-3 cells assessed as cell growth inhibition at 10 uM incubated for 48 hrs by sulforhodamine B assay; type: functional; conditions: read-out: GI; procedure, shortened: as §2
TK-10 = assay: Antitumor activity against human TK-10 cells assessed as cell growth inhibition at 10 uM incubated for 48 hrs by sulforhodamine B assay; type: functional; conditions: read-out: GI; procedure, shortened: as §1
MCF7 [1] = assay: Antiproliferative activity against human MCF7 cells measured after 48 hrs under normoxic condition by MTT assay; type: functional, cell-based; conditions: MCF7, 48 h
MCF7 [2] = assay: Antiproliferative activity against human MCF7 cells measured after 48 hrs under CoCl2-induced hypoxic condition by MTT assay; type: functional, cell-based; conditions: MCF7, 48 h
MDA-MB-468 [3] = assay: Antiproliferative activity against human MDA-MB-468 cells measured after 48 hrs under normoxic condition by MTT assay; type: functional, cell-based; conditions: MDA-MB-468, 48 h
MCF7 [4] = assay: Induction of cell cycle arrest in human MCF7 cells assessed as accumulation at G2/M phase at IC50 concentration incubated for 24 hrs by PI/RNase staining based flow cytometric analysis; type: functional
Procedure, shortened: (§3)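 Cells were washed in ice-cold PBS, fixed in ice-cold 70% ethanol, treated with 100 µg/mL RNase and stained with 40 µg/mL PI. DNA content was read by flow cytometry, with sub-G1 compared against control.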

MCF7 [5] = assay: Induction of cell cycle arrest in human MCF7 cells assessed as fold increase in apoptotic cells at sub-G1 phase at IC50 concentration incubated for 24 hrs by PI/RNase staining based flow cytometric analysis relative to control; type: functional; procedure, shortened: as §3
MCF7 [6] = assay: Induction of apoptosis in human MCF7 cells assessed as early apoptotic cells by Annexin V-FITC/propidium iodide staining based flow cytometric analysis (reference value: 0.47 %); type: functional
MCF7 [7] = assay: Induction of apoptosis in human MCF7 cells assessed as late apoptotic cells by Annexin V-FITC/propidium iodide staining based flow cytometric analysis (reference value: 0.29 %); type: functional
MCF7 [8] = assay: Induction of apoptosis in human MCF7 cells assessed as necrotic cells by Annexin V-FITC/propidium iodide staining based flow cytometric analysis (reference value: 1.3 %); type: functional
MDA-MB-468 [9] = assay: Antiproliferative activity against human MDA-MB-468 cells measured after 48 hrs under CoCl2-induced hypoxic condition by MTT assay; type: functional, cell-based; conditions: MDA-MB-468, 48 h

Row | Compound | pKi (Carbonic anhydrase 1) | pIC50 (CDK9/cyclin T1) | inhibition of growth at 10 µM (HL-60(TB)) [%] | inhibition of growth at 10 µM (SR) [%] | inhibition of growth at 10 µM (A549) [%] | inhibition of growth at 10 µM (EKVX) [%] | inhibition of growth at 10 µM (NCI-H23) [%] | inhibition of growth at 10 µM (COLO 205) [%] | inhibition of growth at 10 µM (HCC 2998) [%] | inhibition of growth at 10 µM (HCT-15) [%] | inhibition of growth at 10 µM (HT-29) [%] | inhibition of growth at 10 µM (SW-620) [%] | inhibition of growth at 10 µM (SNB-19) [%] | inhibition of growth at 10 µM (M14) [%] | inhibition of growth at 10 µM (MDA-MB-435) [%] | inhibition of growth at 10 µM (SK-MEL-28) [%] | inhibition of growth at 10 µM (UACC-257) [%] | inhibition of growth at 10 µM (UACC-62) [%] | inhibition of growth at 10 µM (OVCAR-4) [%] | inhibition of growth at 10 µM (PC-3) [%] | other results
1 | Cc1ccc(-c2cn3nc(N)c(/N=N/c4ccc(S(N)(=O)=O)cc4)c3[nH]2)cc1 | 5.92 | < 4.90 | 47 | 63 | 62 | 28 | 34 | 24 | 40 | 65 | 37 | 60 | 24 | 60 | 52 | 38 | 20 | 44 | 46 | 43 | inhibition of growth at 10 µM (SF-295): 29%; inhibition of growth at 10 µM (OVCAR-5): 23%; inhibition of growth at 10 µM (SK-OV-3): 77%; inhibition of growth at 10 µM (786-0): 60%; inhibition of growth at 10 µM (A498): 87%; inhibition of growth at 10 µM (ACHN): 79%; inhibition of growth at 10 µM (TK-10): 53%
2 | N#Cc1c(-c2ccc(Cl)cc2)nc2c(/N=N/c3ccc(S(N)(=O)=O)cc3)c(N)nn2c1N | 5.65 | < 4.90 |  |  |  |  |  |  |  |  |  |  |  |  |  |  |  |  |  | 38 | pIC50 (MCF7 [1]): 5.68; pIC50 (MCF7 [2]): 4.99; pIC50 (MDA-MB-468 [3]): 4.94; Activity (MCF7 [4]): Active; fold change (FC) (MCF7 [5]): 8; Activity (MCF7 [6]): 5.88%; Activity (MCF7 [7]): 8.2%; Activity (MCF7 [8]): 2.17%; pIC50 (MDA-MB-468 [9]): 4.71
3 | Nc1nn2cc(-c3ccc(Br)cc3)[nH]c2c1/N=N/c1ccc(S(N)(=O)=O)cc1 | 5.80 | < 4.90 | 36 | 54 | 51 | 21 | 30 | 28 | 33 | 63 | 34 | 48 | 26 | 61 | 46 | 32 | 21 | 47 | 43 | 39 | inhibition of growth at 10 µM (OVCAR-5): 24%; inhibition of growth at 10 µM (SK-OV-3): 82%; inhibition of growth at 10 µM (786-0): 56%; inhibition of growth at 10 µM (A498): 83%; inhibition of growth at 10 µM (ACHN): 76%; inhibition of growth at 10 µM (TK-10): 50%
4 | Nc1nn2cc(-c3ccccc3)[nH]c2c1/N=N/c1ccc(S(N)(=O)=O)cc1 | 6.02 | < 4.60 | 72 | 87 | 67 | 45 | 54 | 55 | 54 | 77 | 61 | 74 | 40 | 69 | 71 | 55 | 31 | 69 | 63 | 68 | inhibition of growth at 10 µM (SF-295): 52%; inhibition of growth at 10 µM (OVCAR-5): 35%; inhibition of growth at 10 µM (SK-OV-3): 87%; inhibition of growth at 10 µM (786-0): 72%; inhibition of growth at 10 µM (A498): 92%; inhibition of growth at 10 µM (ACHN): 91%; inhibition of growth at 10 µM (TK-10): 52%
